From ChEMBL document CHEMBL4043283, “Discovery and Preclinical Development of IIIM-290, an Orally Active Potent Cyclin-Dependent Kinase Inhibitor” (J Med Chem, 2018) come the findings set out here.

The nature of series [1]: Chemical stability of compound in SGF at pH 1.2 assessed as parent compound remaining after 8 hrs by HPLC method. The format is physicochemical. The note with it: read-out: Stability.
Another series deals with 786-0. As to the kind of experiment: Growth inhibition of human 786-0 cells after 48 hrs by MTT assay. As to conditions: 786-0, 48 h. The format is functional. Put shortly: (§1)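 Cancer cell lines sourced from the National Cancer Institute (USA). Cells kept in appropriate growth medium at 37 °C, 95% humidity, 5% CO2. Antiproliferation read by tetrazolium (MTT) assay. GI50 values were determined only for compounds selected after an initial single-concentration screen.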

A short description of series [2]: AUC in BALB/c mouse at 10 mg/kg, po by LC-MS/MS analysis. As to conditions: in vivo. In kind it is ADME, organism-based.
A short description of series [3]: Initial concentration in BALB/c mouse at 1 mg/kg, iv by LC-MS/MS analysis. The format is ADME, organism-based. As to conditions: in vivo.
A further series has as its system NCI-H522. As to the kind of experiment: Growth inhibition of human NCI-H522 cells after 48 hrs by MTT assay. The format is functional. As to conditions: NCI-H522, 48 h. Put shortly: as §1
(Tetrazolium assays rely on reduction of a dye to a coloured formazan, in cell work by metabolically active cells.)

A further series relates to PC-3. As to the kind of experiment: Growth inhibition of human PC3 cells at 10 uM after 48 hrs by MTT assay relative to control. The format is functional. The note with it: PC-3, 48 h, read-out: GI. Put shortly: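 Single-concentration primary screen at 10 μM by MTT assay. Cells were NCI-sourced cancer lines grown in appropriate medium at 37 °C, 95% humidity, 5% CO2. Growth inhibition is expressed relative to control.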

Each structure is given as a SMILES string.

Broadly, the GI50 is the concentration giving 50% growth inhibition. Usually AUC stands for the area under the concentration-time curve, a measure of exposure. Read a low AUC as less exposure. `CN1CC[C@H](c2c(O)cc(O)c3c(=O)cc(/C=C/c4c(Cl)cccc4Cl)oc23)[C@H](O)C1`: the remaining at 8 h in series [1] is 100%. The GI50 in the series with 786-0 worked out at 6 µM; with NCI-H522, 5 µM. This compound returned an exposure (AUC) in series [2] of 2.41 µM·h. Further, the C0 in series [3] turned out to be 859 ng/mL. Moreover, in the series on PC-3, the inhibition of growth at 10 µM came to 84%.
